Assay results from paper PMC7280087 (Drug Design, Development and Therapy, 2020).

Experiments:
[1] = assay type: in vivo, Sprague-Dawley rats; details: single-dose group (voriconazole 30 mg/kg); vonoprazan 10 mg/kg oral; rats
[2] = target: vonoprazan metabolism in rat liver microsomes; assay: Inhibition of vonoprazan metabolism by voriconazole in rat liver microsomes; assay type: in vitro ADME; details: RLM; for mode of inhibition of vonoprazan metabolism: Lineweaver–Burk plot, Ki ≠ αKi
Method in brief: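 Rat liver microsomes were prepared in-house and used at 0.44 mg/mL, with 1 mM NADPH in 100 mM potassium phosphate (pH 7.4) in a 200 µL volume. Test inhibitor was at 0, 1.5, 3, 6 and 12 μM and substrate at 5, 10, 20 and 40 μM. Incubation ran 50 min at 37°C, was stopped by −80°C cooling, then acetonitrile plus IS was added. Substrate was quantified by LC-MS/MS, with Lineweaver–Burk and secondary plots giving Ki and αKi.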

[3] = 0-12 μM voriconazole, 5-40 μM vonoprazan, Lineweaver–Burk secondary plot

decrease of CLz/F compared with the control group [1] [fold] | Ki [2, 3] [nM] | αKi [2, 3] [µM] | Structure (SMILES) | mode of inhibition of vonoprazan metabolism [2] | mode of inhibition of vonoprazan metabolism ([2]; listed as voriconazole)
2.7 |  |  | CNCc1cc(-c2ccccc2F)n(S(=O)(=O)c2cccnc2)c1 [Vonoprazan, vonoprazan] |  | 
 | 2690 | 5.32 | C[C@@H](c1ncncc1F)[C@](O)(Cn1cncn1)c1ccc(F)cc1F [Voriconazole, voriconazole] | mixed inhibition | mixed type
